# Screens as filed in PubChem.
# Shown are actives, neighbours in structure and some others; about 12% of the full set was active somewhere.
# KCC2 mod: modulators of human KCC2 chloride dependent transport | Q9H2X9 | hit rate 2.2% among 190,000 | B-score of Tl+ flux slope (higher = more flux/activation; lower = inhibition) at 10 µM | KCC2 cells, thallium flux FluoZin-2 fluorescence;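 active means thallium flux slope and its plate-corrected score both differing from the plate sample mean at a set confidence after two filtering rounds, in either direction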;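 further: slope of fluorescence scaled to starting intensity during 10 to 20 s after thallium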
# Diaphorase act: activates diaphorase or chemically reduces, flagging diaphorase assay artifacts. AID 1229. Diaphorase/resazurin coupled assay, resorufin fluorescence, 16 min; stronger effect = higher value; 1 = vehicle wells, 0 = NADH-free wells. activation factor at 20 µM. hit rate 0.005% among 190,000;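 active means diaphorase activity raised at least twofold by the compound at 20 µM; inactive means activation factor below 2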
#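 System – purified diaphorase enzyme from Clostridium kluyveri · Input – enzyme 0.07 U/mL final · Also added – final NADH 0.114 mM, resazurin 0.1 mM · Measured by – fluorescence of resorufin, 544 nm excitation, 590 nm emission · Timing – 16 min enzyme reaction, ambient temperature · Measure – resorufin increase flagging diaphorase activators or reducers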
# Diaphorase inh: diaphorase inhibition or chemical oxidation counter-screen; diaphorase resazurin-to-resorufin fluorescence, NADH, 16 min; bacterial (C. kluyveri) enzyme, not human; inhibition, % at 20 µM; hit rate 0.69% among 190,000;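 active means primary screen inhibition at 20 µM above a set limit, cut at about 50% in these data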;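 further: plate controls were DMSO with full reaction for no effect and wells lacking NADH for full effect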
#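 Test system: bacterial diaphorase enzyme (C. kluyveri); Quantity: 0.14 U/mL diaphorase, enzyme working solution; Times: reaction incubation of 16 min at room temperature; Measured by: fluorescence of resorufin formed from resazurin, Ex 544/Em 590 nm; Benchmarks: positive control minus NADH, DMSO neutral control.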
# Lmaj promast: Leishmania major promastigote growth inhibition | Leishmania major promastigotes, resazurin fluorescence viability | inhibition, % at 10 µM | hit rate 9% among 200,000 | AID 1063; in the data active means inhibition above about 50%;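 further: promastigotes grown with compound for 44 hours at 28 °C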
# ROMK mod: human ROMK K+ channel modulation, primary screen; hit rate 2% among 130,000; P48048; AID 1918; B-score at 10 µM; Tet-inducible ROMK, thallium flux fluorescence; actives lie on both sides;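 active means signal ratio slope over the read window, or its plate-corrected B-score, at least 3 SD from the plate mean, either direction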;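 further: B-score of the F/F0 ratio slope over 7 to 12 s after thallium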
# Target sequence (P48048 whole entry, looked up): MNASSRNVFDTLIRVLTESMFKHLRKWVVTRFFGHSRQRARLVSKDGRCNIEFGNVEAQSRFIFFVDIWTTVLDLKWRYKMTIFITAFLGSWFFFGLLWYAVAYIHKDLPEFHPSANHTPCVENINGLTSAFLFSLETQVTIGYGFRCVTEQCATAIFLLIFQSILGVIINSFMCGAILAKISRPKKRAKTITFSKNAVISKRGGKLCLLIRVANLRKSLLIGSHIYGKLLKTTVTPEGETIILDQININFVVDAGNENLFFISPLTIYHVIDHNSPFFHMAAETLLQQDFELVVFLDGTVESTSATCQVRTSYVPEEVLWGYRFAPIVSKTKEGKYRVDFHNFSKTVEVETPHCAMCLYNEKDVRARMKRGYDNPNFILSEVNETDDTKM
# WT yeast gro inh: growth inhibition of WT yeast, mitochondrial fusion screen; mitochondrial fusion phenotypic screen, WT strain; inhibition, % at 10 µM; hit rate 2.1% among 190,000; in the data active means inhibition above about 58%; tested in S. cerevisiae
# L major 1uM: L. major promastigote growth inhibition, 1 uM repeat. shares compounds with Lmaj promast. resazurin fluorescence, 48 h. hit rate 13% among 1,100. inhibition, % at 1 µM;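 active means inhibition above about 50% in both repeat tests, limit read from the data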
# The depositor's hits bear a star; i = inactive; / = no result given.
SMILES,KCC2 mod,Diaphorase act,Diaphorase inh,Lmaj promast,ROMK mod,WT yeast gro inh,L major 1uM
CCOc1ccc(-n2c(SCC(N)=O)nc3c([nH]c4ccccc43)c2=O)cc1,-0.32,0.7,34,68*,/,13,2
C/C(=N\O)C(=O)C(CN1CCCCC1)CN1CCCCC1,0.017,0.9,14,78*,/,-14,2
CCOC(=O)Cc1csc(NS(=O)(=O)c2ccc(C(F)(F)F)cc2)n1,-0.7,/,/,/,/,/,/
CCCS(=O)(=O)c1c(S(=O)(=O)CCC)c2c3ccccc3ccn2c1C(=O)OC,0.68,0.8,19,82*,/,8,0
N#Cc1cc2sc3nnc(-c4ccncc4)n3c2cc1C#N,-0.34,0.8,22,54*,/,-2,17
Cc1ccc2c(c1)-c1cc(C)nn1C(c1ccc3c(c1)OCO3)N2 (centres undefined),1,0.8,20,98*,/,-11,95*
CC1CCCN(C(=O)c2cc(N3C(=O)C4C5CCC(C5)C4C3=O)ccc2Cl)C1 (centres undefined),1.1,1.1,-6,-4,-0.11,-4,/
CN1CCS/C1=C/C=C1\SC(=S)N(CC(=O)O)C1=O,i,0.9,8,-5,/,-4,/
N#Cc1cc(Oc2ccc3ccccc3c2)c(-n2nnc3ccccc32)cc1C#N,-0.32,0.8,17,52*,0.53,9,96*
O=C1C2ON(c3ccc(Br)cc3)C(c3cccnc3)C2C(=O)N1C1CCCCC1 (centres undefined),-0.35,0.9,9,85*,0.1,-3,72*
Cc1ccc2c(n1)sc1c(-c3ccccc3)c(C#N)c(N)nc12,-0.14,0.7,29,-4,/,-3,/
COc1ccc(CN(C(=O)c2cnccn2)C(C(=O)Nc2ccc(F)cc2)c2ccccc2)cc1 (centres undefined),-0.061,0.9,11,62*,0.058,-6,-1
c1ccc2c(NC3CCCC3)nnc(NC3CCCC3)c2c1,-0.63,0.8,18,97*,/,12,12
Cc1ccc(C(=O)Nc2cnc3ccccc3c2)cc1,-0.04,0.9,12,-1,/,3,/
CC1(C)OC(=O)N(c2ccccc2)C12C=Cc1cc(Br)ccc1O2 (centres undefined),-0.082,0.8,19,25,0.14,5,/
COc1ccc(C)cc1NC(=O)C1CCN(C(=O)Cc2ccccc2)CC1,-0.79,0.8,15,-2,-0.77,15,/
C/C(CCN1CCCCc2nc(C)c(C)cc21)=N\O[C@@H](C)CN1CCCCc2nc(C)c(C)cc21,-0.26,0.9,8,68*,-1.2,20,15
Cn1c(CN2CCCC2)nc2cc(NS(=O)(=O)c3ccc(Cl)cc3)ccc21,0.32,1,-2,99*,/,/,-11
Cc1[nH]c2ccccc2c1/C=C/c1cc[n+](C)cc1,i,1,-4,65*,/,58,-11
C/C(=N\Nc1cc(C)nc(NCc2ccccc2)n1)c1ccc([N+](=O)[O-])cc1,0.021,/,/,/,/,/,/
NC(=O)c1cnccn1,0.76,1.1,-6,13,/,-5,/
C/C(N)=C(/C#N)C(=O)COC(=O)COc1ccc(Cl)cc1C,-1.4,0.9,15,-2,0.7,15,/
COc1ccccc1OCC(=O)NC1CCCCCC1,/,0.9,7,-3,-0.65,9,/
CCOP(=O)(OCC)/C(C#N)=C/c1ccc([N+](=O)[O-])cc1,0.13,/,/,/,/,/,/
C#Cc1ccc([C@H]2C=C(C(=O)NC3CC3)O[C@@H](OCC)[C@@H]2CCCO)cc1,-1.2,0.8,23,-3,/,-7,/
SMILES,KCC2 mod,Diaphorase act,Diaphorase inh,Lmaj promast,ROMK mod,WT yeast gro inh,L major 1uM
COc1ccc(-c2nc(NC(=O)c3cc(C(C)(C)C)nn3C)sc2C)cc1,-0.35,0.9,5,70*,-0.17,-1,9
CC(=O)c1ccccc1NS(=O)(=O)c1c(C)nn(-c2ccccc2)c1C,1.2,0.8,17,96*,/,3,43
Cc1nnc(C)c2c(C)n(C(c3ccccc3)c3ccccc3)c(C)c12,-0.85,0.8,23,100*,-1.4,52,-11
COc1ccc(-c2c[n+](CC(=O)c3ccccc3)c3n2CCCCC3)cc1,-0.62,/,/,/,-3.2,/,/
COc1cc(N=c2c([N+](=O)[O-])nn(-c3ccc4c(c3)OCCO4)n2O)cc(OC)c1,0.83,0.7,29,11,0.76,8,/
Brc1cccc(CNCCCN2CCOCC2)c1,0.075,1.1,-10,22,0.058,1,/
CCCCNC(=O)CCC(=O)Nc1ccc2nc(N3CCN(C)CC3)cc(C)c2c1,0.067,1,1,1,0.66,7,/
Nc1ccc(Oc2ccc([N+](=O)[O-])cc2[N+](=O)[O-])cc1,/,0.9,7,56*,2.4,-3,7
Cc1nnc(SCC(=O)Nc2cc(S(=O)(=O)N3CCCC3)ccc2Cl)s1,-0.29,/,/,/,/,/,/
OC(COCC1COc2ccccc2O1)CN1CCN(c2ccccc2F)CC1 (centres undefined),0.12,0.9,12,65*,/,5,-10
COc1ccc(Nc2oc(COc3ccccc3F)nc2C#N)cc1,/,0.8,16,17,/,0,/
CN(c1ccccc1)P(=O)(N(C)c1ccccc1)N(C)c1ccccc1,0.8,1.1,-12,98*,1.2,9,5
Cc1nc([N+](=O)[O-])nn1C12CC3CC(CC(Cl)(C3)C1)C2,0.025,0.9,12,88*,0.032,0,53*
COc1ccc(NC2=Nc3cccc4cccc2c34)cc1,-1.2,0.9,9,74*,/,13,27
Cc1cccc(C)c1NC(=O)CCCSc1nnc(-c2ccco2)o1,0.78,/,/,-1,-0.62,-17,/
CC(=O)Nc1ccc(-c2csc(NC(=O)C3CCN(S(=O)(=O)c4cccs4)CC3)n2)cc1,0.64,0.8,16,70*,/,17,-1
S=c1[nH]c(-c2ccccc2)cs1,50*,0.8,19,77*,2.5*,49,-9
Cn1nc(-c2ccc(Cl)cc2)nc2c(=O)n(C)c(=O)nc1-2,-0.83,1.4,-35,50*,/,-12,81*
Cc1ccc(-c2csc(NC(=O)N3CCOCC3)n2)cc1,/,1,4,-6,-0.072,5,/
O=Cc1ccc(OC2OCCOC2Oc2ccc(C=O)cc2)cc1 (centres undefined),-0.083,0.9,14,53*,0.31,-9,1
CCOc1ccc(S(=O)(=O)NC(C)(C)C)cc1-c1nc2c(C(C)(C)C)nn(C)c2c(=O)[nH]1,-1.4,0.7,28,71*,-0.39,10,4
